The text below walks through data of ChEMBL document CHEMBL4842354, “Synthesis, structure-activity relationships, cocrystallization and cellular characterization of novel smHDAC8 inhibitors for the treatment of schistosomiasis” (Eur J Med Chem, 2021).

In one data set the test system is Schistosoma mansoni. Description: Antischistosomal activity against Schistosoma mansoni schistosomula at 10 uM incubated for 48 hrs by Alamar Blue assay. The format is functional.
Conditions: not given
Summed up: (§1)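 S. mansoni newly transformed schistosomula from mechanically transformed cercariae, 100 NTS/well in Medium 199 with 10% FCS, penicillin, streptomycin and rifampicin. Pre-cultured 3 h at 37°C, 5% CO2. Compounds from 20 mM DMSO stocks, final 10 or 20 μM. Alamar Blue added after 48 h exposure, then 24 h more. Resorufin read at Ex 530/Em 590 nm. Live and ethanol-killed larvae as controls; triplicate wells, two biological replicates.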
In general terms: The colour change of resazurin is a common sign of viable cells or microbes.
`CCOc1ccc(C(C)=O)cc1NC(=O)c1cc(C(=O)NO)ccc1Cl` yielded an Activity of 57%.
Still for that read-out and setting: to `Cc1ccc(C(=O)NO)cc1NC(=O)c1cccc(OCc2ccccc2)c1` belongs 67.3%; to `CCOc1ccc(C(C)=O)cc1NC(=O)c1cc(C(=O)NO)ccc1OC`, 64.3%.
The same measure, in the same setting: to `COc1ccc(C(=O)NO)cc1C(=O)Nc1ccc(Cl)cc1Cl` belongs 88.2%.
Same read-out and setting: to `COc1ccc(C(=O)NO)cc1NC(=O)c1cccc(OCc2ccccc2)c1` belongs 61%; to `O=C(NO)c1ccc(Cl)c(NC(=O)c2ccc(-c3ccccc3)cc2)c1`, 62.3%.
Turning to `COc1ccc(C(=O)Nc2cc(C(=O)NO)ccc2OC)c(OC)c1`, the Activity was found to be 65.3%.
On the same count and under the same terms, to `COc1ccc(C(C)=O)cc1NC(=O)c1cc(C(=O)NO)ccc1OC` belongs 78.2%.

The next data set deals with Histone deacetylase 1 (Homo sapiens, UniProt Q13547). As to the kind of experiment: Inhibition of recombinant human HDAC1 using ZMAL as substrate incubated for 90 mins by fluorescence based micro plate assay.
Histone deacetylase 1, sequence (Q13547 whole entry): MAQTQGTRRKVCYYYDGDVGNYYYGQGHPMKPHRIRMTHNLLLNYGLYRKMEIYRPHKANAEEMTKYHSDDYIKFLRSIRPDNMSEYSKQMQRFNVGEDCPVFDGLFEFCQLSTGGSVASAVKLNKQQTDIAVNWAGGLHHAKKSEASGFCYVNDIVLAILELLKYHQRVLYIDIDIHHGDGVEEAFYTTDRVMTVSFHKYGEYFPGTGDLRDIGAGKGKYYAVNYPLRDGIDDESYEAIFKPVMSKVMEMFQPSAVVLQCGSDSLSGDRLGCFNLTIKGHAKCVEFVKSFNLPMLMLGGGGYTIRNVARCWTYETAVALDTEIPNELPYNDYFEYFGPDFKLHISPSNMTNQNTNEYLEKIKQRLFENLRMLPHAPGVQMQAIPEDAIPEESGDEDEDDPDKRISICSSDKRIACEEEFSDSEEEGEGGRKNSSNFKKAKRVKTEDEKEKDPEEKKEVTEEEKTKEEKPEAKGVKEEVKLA
Conditions: not given
For orientation: IC50 means the concentration that gives 50% inhibition. With `CCOc1ccc(C(C)=O)cc1NC(=O)c1cc(C(=O)NO)ccc1Cl`, the half-inhibitory concentration (IC50) is 18100 nM.
Still for that read-out and setting: to `O=C(NO)c1ccc(Cl)c(NC(=O)c2ccc(-c3ccccc3)cc2)c1` belongs 10900 nM; to `COc1ccc(C(C)=O)cc1NC(=O)c1cc(C(=O)NO)ccc1OC`, 360 nM.

The next data set has as its system Schistosoma mansoni. Description: Antischistosomal activity against Schistosoma mansoni schistosomula at 20 uM incubated for 48 hrs by Alamar Blue assay. In kind it is functional.
Conditions: not given
The method in brief:
as §1
As for `CCOc1ccc(C(C)=O)cc1NC(=O)c1cc(C(=O)NO)ccc1Cl`, the Activity is 33.1%.
With `Cc1ccc(C(=O)NO)cc1NC(=O)c1cccc(OCc2ccccc2)c1`, the Activity was 46.5%.
Compound `CCOc1ccc(C(C)=O)cc1NC(=O)c1cc(C(=O)NO)ccc1OC` returned an Activity of 56.7%.
In turn, `COc1ccc(C(=O)NO)cc1C(=O)Nc1ccc(Cl)cc1Cl` gave an Activity of 83.4%.
Same read-out and setting: the same measure for `COc1ccc(C(=O)NO)cc1NC(=O)c1cccc(OCc2ccccc2)c1`: 56.2%.
On to `O=C(NO)c1ccc(Cl)c(NC(=O)c2ccc(-c3ccccc3)cc2)c1`, for which the Activity was found to be 55.1%.
The same measure, in the same setting: the same measure for `COc1ccc(C(=O)Nc2cc(C(=O)NO)ccc2OC)c(OC)c1`: 66.5%; for `COc1ccc(C(C)=O)cc1NC(=O)c1cc(C(=O)NO)ccc1OC`: 66.2%.

Another data set has as its target T1, Histone deacetylase 8 (Homo sapiens) (UniProt Q9BY41).
T1 sequence (whole entry): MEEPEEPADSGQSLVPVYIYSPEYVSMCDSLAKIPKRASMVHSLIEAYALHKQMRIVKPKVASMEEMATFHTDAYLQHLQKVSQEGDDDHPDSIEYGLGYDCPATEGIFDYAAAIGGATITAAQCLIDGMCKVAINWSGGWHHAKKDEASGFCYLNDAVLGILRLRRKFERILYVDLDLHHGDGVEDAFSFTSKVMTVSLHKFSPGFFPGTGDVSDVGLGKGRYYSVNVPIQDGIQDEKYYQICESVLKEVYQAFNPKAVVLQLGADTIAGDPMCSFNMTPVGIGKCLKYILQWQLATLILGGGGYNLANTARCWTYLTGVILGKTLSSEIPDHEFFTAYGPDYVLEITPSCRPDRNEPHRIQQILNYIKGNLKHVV
As to the kind of experiment: Inhibition of human recombinant HDAC8 at 1 uM using H2N-Arg-His-Lys(Ac)-Lys(Ac)-AMC as substrate after 90 mins by fluorescence based micro plate assay.
Conditions: not given
Summed up: (§2)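 Recombinant smHDAC8 or hHDAC8 (Romier lab) run to Fluor de Lys HDAC8 kit protocol. Substrate H2N-Arg-His-Lys(Ac)-Lys(Ac)-AMC at 50 μM with increasing inhibitor concentrations, 90 min at 37°C. Stop solution holding inhibitor plus trypsin, then 20 min at 37°C to release AMC. Fluorescence read at Ex 355/Em 460 nm.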
In general, inhibition refers to the drop in the measured response relative to a control, in per cent. With `Cc1ccc(C(=O)NO)cc1NC(=O)c1cccc(OCc2ccccc2)c1`, the inhibition turned out to be 60%.
Still for that read-out and setting: the same measure for `CCOc1ccc(C(C)=O)cc1NC(=O)c1cc(C(=O)NO)ccc1OC`: 61%.
Same read-out and setting: the same measure for `COc1ccc(C(=O)NO)cc1C(=O)Nc1ccc(Cl)cc1Cl`: 31%.
For the compound `COc1ccc(C(=O)NO)cc1NC(=O)c1cccc(OCc2ccccc2)c1`, the inhibition was 59%.
As to `COc1ccc(C(=O)Nc2cc(C(=O)NO)ccc2OC)c(OC)c1`, the inhibition was 63%.
Take `COc1ccc(C(C)=O)cc1NC(=O)c1cc(C(=O)NO)ccc1OC`: the inhibition was 71%.

The next data set concerns the target T2, Histone deacetylase 8 (Schistosoma mansoni, UniProt A5H660).
T2 sequence (A5H660 whole entry): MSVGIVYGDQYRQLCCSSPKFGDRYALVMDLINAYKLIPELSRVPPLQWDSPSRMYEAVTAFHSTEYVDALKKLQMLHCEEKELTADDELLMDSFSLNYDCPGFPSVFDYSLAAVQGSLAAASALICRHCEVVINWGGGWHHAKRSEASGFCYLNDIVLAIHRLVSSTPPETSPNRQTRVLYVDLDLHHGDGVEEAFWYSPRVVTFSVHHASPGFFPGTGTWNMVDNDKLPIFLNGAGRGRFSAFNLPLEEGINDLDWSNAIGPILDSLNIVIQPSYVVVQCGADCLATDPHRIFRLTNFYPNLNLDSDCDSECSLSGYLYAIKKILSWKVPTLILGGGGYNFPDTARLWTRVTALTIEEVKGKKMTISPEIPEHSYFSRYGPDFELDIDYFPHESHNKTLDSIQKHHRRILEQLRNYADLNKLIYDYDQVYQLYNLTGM
As to the kind of experiment: Inhibition of Schistosoma mansoni HDAC8 using Fluor de Lys as substrate incubated for 90 mins by fluorescence method.
Conditions: not given
The method in brief:
as §2
`CCOc1ccc(C(C)=O)cc1NC(=O)c1cc(C(=O)NO)ccc1Cl`: the IC50 was 140 nM.
Still for that read-out and setting: the same measure for `Cc1ccc(C(=O)NO)cc1NC(=O)c1cccc(OCc2ccccc2)c1`: 450 nM; for `CCOc1ccc(C(C)=O)cc1NC(=O)c1cc(C(=O)NO)ccc1OC`: 330 nM; for `COc1ccc(C(=O)NO)cc1C(=O)Nc1ccc(Cl)cc1Cl`: 180 nM.
`COc1ccc(C(=O)NO)cc1NC(=O)c1cccc(OCc2ccccc2)c1` had a half-maximal inhibitory concentration (IC50) of 610 nM.
Still for that read-out and setting: to `O=C(NO)c1ccc(Cl)c(NC(=O)c2ccc(-c3ccccc3)cc2)c1` belongs 400 nM; to `COc1ccc(C(=O)Nc2cc(C(=O)NO)ccc2OC)c(OC)c1`, 2080 nM; to `COc1ccc(C(C)=O)cc1NC(=O)c1cc(C(=O)NO)ccc1OC`, 150 nM.

Another data set deals with HEK293. As to the kind of experiment: Cytotoxicity against human HEK293 assessed as reduction in cell viability at 50 uM measured for 24 hrs by Alamar Blue assay. The conditions noted are these: hek293, 24 h. The format is cell-based. The method in brief: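 HEK293 cells in DMEM with 10% FCS and 5 mM glutamine at 37°C, 5% CO2, seeded at 1.5×10^3 cells/well. Compounds added at 50 μM. AlamarBlue added after 24 h and incubated a further 21 h. Resorufin fluorescence read at Ex 530/Em 590 nm. Triplicates; daunorubicin positive control.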
Take `CCOc1ccc(C(C)=O)cc1NC(=O)c1cc(C(=O)NO)ccc1Cl`: the Activity is listed as 60.6%.
`Cc1ccc(C(=O)NO)cc1NC(=O)c1cccc(OCc2ccccc2)c1`: the Activity was determined as 81.4%.
Same read-out and setting: the same measure for `CCOc1ccc(C(C)=O)cc1NC(=O)c1cc(C(=O)NO)ccc1OC`: 59.9%.
The same measure, in the same setting: to `COc1ccc(C(=O)NO)cc1C(=O)Nc1ccc(Cl)cc1Cl` belongs 58.3%; to `COc1ccc(C(=O)NO)cc1NC(=O)c1cccc(OCc2ccccc2)c1`, 95.4%.
As to `O=C(NO)c1ccc(Cl)c(NC(=O)c2ccc(-c3ccccc3)cc2)c1`, the Activity came out at 81.7%.
Still for that read-out and setting: to `COc1ccc(C(=O)Nc2cc(C(=O)NO)ccc2OC)c(OC)c1` belongs 88.4%.
On the same count and under the same terms, the same measure for `COc1ccc(C(C)=O)cc1NC(=O)c1cc(C(=O)NO)ccc1OC`: 66.2%.

A further data set addresses T3, Protein deacetylase HDAC6 (Homo sapiens, UniProt Q9UBN7).
T3 sequence (Q9UBN7 whole entry): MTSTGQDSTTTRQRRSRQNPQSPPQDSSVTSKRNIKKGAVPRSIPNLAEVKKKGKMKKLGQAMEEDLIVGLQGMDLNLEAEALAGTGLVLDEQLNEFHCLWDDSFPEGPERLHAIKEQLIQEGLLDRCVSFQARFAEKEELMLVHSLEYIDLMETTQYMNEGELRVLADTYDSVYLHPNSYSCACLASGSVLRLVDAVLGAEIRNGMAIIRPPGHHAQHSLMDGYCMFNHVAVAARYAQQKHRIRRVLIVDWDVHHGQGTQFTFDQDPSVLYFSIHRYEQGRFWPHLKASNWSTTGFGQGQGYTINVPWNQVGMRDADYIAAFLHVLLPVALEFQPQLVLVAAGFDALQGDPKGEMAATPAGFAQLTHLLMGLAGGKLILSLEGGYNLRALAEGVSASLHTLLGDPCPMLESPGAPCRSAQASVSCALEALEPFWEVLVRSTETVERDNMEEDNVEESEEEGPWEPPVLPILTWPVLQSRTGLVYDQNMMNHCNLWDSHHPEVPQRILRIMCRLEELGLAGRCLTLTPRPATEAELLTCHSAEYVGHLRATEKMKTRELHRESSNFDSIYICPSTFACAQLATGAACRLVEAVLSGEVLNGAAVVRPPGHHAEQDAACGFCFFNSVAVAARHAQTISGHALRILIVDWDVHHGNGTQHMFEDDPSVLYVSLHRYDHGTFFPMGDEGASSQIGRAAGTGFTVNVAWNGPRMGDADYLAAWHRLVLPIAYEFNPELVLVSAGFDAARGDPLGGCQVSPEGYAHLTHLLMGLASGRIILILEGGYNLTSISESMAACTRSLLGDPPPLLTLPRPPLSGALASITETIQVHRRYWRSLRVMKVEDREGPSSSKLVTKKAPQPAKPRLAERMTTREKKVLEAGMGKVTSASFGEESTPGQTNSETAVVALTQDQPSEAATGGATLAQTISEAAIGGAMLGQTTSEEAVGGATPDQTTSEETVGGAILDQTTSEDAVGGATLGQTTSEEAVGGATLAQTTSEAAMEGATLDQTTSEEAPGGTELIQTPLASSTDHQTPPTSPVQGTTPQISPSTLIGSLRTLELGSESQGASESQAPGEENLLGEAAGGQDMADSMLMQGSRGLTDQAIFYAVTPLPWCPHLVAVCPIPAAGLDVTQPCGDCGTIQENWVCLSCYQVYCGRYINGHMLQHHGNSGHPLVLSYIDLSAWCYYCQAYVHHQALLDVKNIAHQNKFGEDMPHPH
As to the kind of experiment: Inhibition of recombinant human HDAC6 using ZMAL as substrate incubated for 90 mins by fluorescence based micro plate assay.
Conditions: not given
Regarding `CCOc1ccc(C(C)=O)cc1NC(=O)c1cc(C(=O)NO)ccc1Cl`, the 50% inhibitory concentration (IC50) is 110 nM.
Take `O=C(NO)c1ccc(Cl)c(NC(=O)c2ccc(-c3ccccc3)cc2)c1`: the IC50 is 160 nM.
On the same count and under the same terms, the same measure for `COc1ccc(C(C)=O)cc1NC(=O)c1cc(C(=O)NO)ccc1OC`: 20 nM.

A further data set deals with T4, Histone deacetylase 8 (Homo sapiens, UniProt Q9BY41).
T4 sequence (Q9BY41 whole entry): T1 sequence (whole entry)
As to the kind of experiment: Inhibition of human recombinant HDAC8 using H2N-Arg-His-Lys(Ac)-Lys(Ac)-AMC as substrate after 90 mins by fluorescence based micro plate assay.
Conditions: not given
As to `CCOc1ccc(C(C)=O)cc1NC(=O)c1cc(C(=O)NO)ccc1Cl`, the IC50 came out at 220 nM.
`O=C(NO)c1ccc(Cl)c(NC(=O)c2ccc(-c3ccccc3)cc2)c1`: the 50% inhibitory concentration (IC50) worked out at 450 nM.
